Test results as given in ChEMBL document CHEMBL1124231, “Structure-activity relationships among analogues of pemedolac, cis-1-ethyl-1,3,4,9-tetrahydro-4-(phenylmethyl)pyrano[3,4-b]indo le-1-a cetic acid, a potent analgesic agent” (J Med Chem, 1988).

How the values were obtained:
Mus musculus [1] = assay: Inhibition against writhing induced by Phenylbenzoquinone in male swiss albino mice at 25 mg/kg; type: functional
Method in brief: (§1)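 Mice in groups of 10, fasted overnight, dosed by gastric gavage with compound or vehicle (0.5% Tween 80 in distilled water). PBQ given ip 1 h later (0.15 mL of 0.02% per 10 g body weight). Writhes counted per mouse over the following 15 min. […] Benzylamine salts dosed as free acid.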

Rattus norvegicus [2] = assay: Inhibition against adjuvant-induced paw edema at a dose of 25 mg/kg in male Sprague-Dawley rats.; type: functional
Method in brief: (§2)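 Male Sprague-Dawley rats (180–200 g), left hindpaw injected intradermally with 0.1 mL Freund's complete adjuvant. Compound or vehicle given by gastric gavage just before FCA (day 0) and at 24 and 48 h. Paw volume read by plethysmometer before FCA and on day 3. Edema is the day 0 to day 3 volume difference, averaged per group.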

[3] = Partition coefficient (logP); type: physicochemical; settings: octanol/water
Method in brief: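 Calculated by computer program, not measured experimentally.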

[4] = Inhibitory activity against prostaglandin biosynthesis in stimulated chondrocyte cell culture; type: functional
Rattus norvegicus [5] = assay: Inhibition against adjuvant-induced paw edema at a dose of 25 mg/kg in Male Sprague-Dawley rats; type: functional; method in brief: as §2
Mus musculus [6] = species: Mus musculus; assay: Inhibition against writhing induced by Phenylbenzoquinone in male swiss albino mice; type: functional; method in brief: as §1
Mus musculus [7] = assay: Inhibition against writhing induced by Phenylbenzoquinone in male swiss albino mice; at 25 mg/kg; type: functional; method in brief: as §1
Mus musculus [8] = assay: Inhibition against writhing induced by Phenylbenzoquinone in male swiss albino mice at 10 mg/kg; type: functional; method in brief: as §1
Mus musculus [9] = assay: Inhibition against writhing induced by Phenylbenzoquinone in male swiss albino mice at 200 mg/kg; type: functional; method in brief: as §1

| SMILES | inhibition in vivo at 25 mg/kg (Mus musculus [1]) | inhibition in vivo at 25 mg/kg (Rattus norvegicus [2]) | logP [3] | IC50 [4] | ED50 (Mus musculus [6]) | also measured |
| --- | --- | --- | --- | --- | --- | --- |
| C=CCC[C@@H]1CCC(CC)(CC(=O)O)c2[nH]c3c(CC)cccc3c21 (stereo not given in full) | 0% | 16% | – | – | – | – |
| C=CC[C@H]1COC(CC)(CC(=O)O)c2[nH]c3ccccc3c21 (stereo not given in full) | 21% | – | 3.3 | 0.12 µM | – | inhibition in vivo at 25 mg/kg (Rattus norvegicus [5]): 46% |
| C=CC[C@H]1COC(CC)(CC(=O)O)c2[nH]c3c(C)cccc3c21 (stereo not given in full) | 10% | 54% | 4 | 0.2 µM | – | – |
| CCc1cccc2c3c([nH]c12)C(CC)(CC(=O)O)CC[C@@H]3c1ccccc1 (stereo not given in full) | 17% | 12% | – | – | – | – |
| C=CC[C@@H]1COC(CC)(CC(=O)O)c2[nH]c3c(C)cccc3c21 (stereo not given in full) | 15% | 31% | – | > 10 µM | – | – |
| C=CC[C@H]1CCC(CC)(CC(=O)O)c2[nH]c3c(CCC)cccc3c21 (stereo not given in full) | – | 39% | 6.9 | – | 28.7 mg/kg | – |
| CCC1(CC(=O)O)OC[C@H](Cc2ccccc2)c2c1[nH]c1ccccc21 (single isomer, unassigned) [DEXPEMEDOLAC] | – | 37% | 4.4 | 0.023 µM | 2 mg/kg | – |
| C=CC[C@@H]1COC(CC)(CC(=O)O)c2[nH]c3c(CCC)cccc3c21 (stereo not given in full) | 2% | 36% | – | – | – | – |
| CCc1cccc2c3c([nH]c12)C(CC)(CC(=O)O)CCC3 (stereo not given) | – | – | 5.3 | 0.02 µM | – | – |
| CCC1(CC(=O)O)CC[C@H](Cc2ccccc2)c2c1[nH]c1ccccc21 (stereo not given in full) | – | 49% | 6.2 | 0.011 µM | 1.2 mg/kg | – |
| CCc1cccc2c3c([nH]c12)C(CC)(CC(=O)O)CC[C@@H]3CC1CC1 (stereo not given in full) | 0% | 19% | – | – | – | – |
| CCC1(CC(=O)O)OC[C@H](Cc2ccccc2)c2c1[nH]c1c(C)cccc21 (stereo not given in full) | – | 47% | 5 | – | 4.7 mg/kg | – |
| C=CC[C@H]1COC(CC)(CC(=O)O)c2[nH]c3c(CCC)cccc3c21 (stereo not given in full) | – | 32% | – | – | 9.5 mg/kg | – |
| CCc1cccc2c3c([nH]c12)C(CC)(CC(=O)O)CC[C@@H]3Cc1ccccc1 (stereo not given in full) | – | 38% | 7.4 | – | 22.3 mg/kg | – |
| CCC1(CC(=O)O)OC[C@H](CCc2ccccc2)c2c1[nH]c1ccccc21 (stereo not given in full) | – | 0% | – | – | – | inhibition in vivo at 25 mg/kg (Mus musculus [7]): 0% |
| C=CC[C@H]1CC[C@](CC)(CC(=O)O)c2[nH]c3c(CC)cccc3c21 | 5% | 0% | – | 4 µM | – | – |
| CCC1(CC(=O)O)CC[C@@H](Cc2ccccc2)c2c1[nH]c1c(C)cccc21 (stereo not given in full) | – | 24% | – | – | – | inhibition in vivo at 10 mg/kg (Mus musculus [8]): 5% |
| C=CCC[C@H]1CCC(CC)(CC(=O)O)c2[nH]c3c(CC)cccc3c21 (stereo not given in full) | 2% | 43% | – | – | – | – |
| C=CC[C@@H]1COC(CC)(CC(=O)O)c2[nH]c3c(CC)cccc3c21 (stereo not given in full) | 33% | 55% | – | – | – | – |

| SMILES | inhibition in vivo at 25 mg/kg (Mus musculus [1]) | inhibition in vivo at 25 mg/kg (Rattus norvegicus [2]) | logP [3] | IC50 [4] | ED50 (Mus musculus [6]) | also measured |
| --- | --- | --- | --- | --- | --- | --- |
| CCc1cccc2c3c([nH]c12)C(CC)(CC(=O)O)CC[C@H]3c1ccccc1 (stereo not given in full) | 28% | 37% | – | – | – | – |
| CCC1(CC(=O)O)OC[C@@H](CCc2ccccc2)c2c1[nH]c1ccccc21 (stereo not given in full) | – | 20% | – | – | – | inhibition in vivo at 25 mg/kg (Mus musculus [7]): 0% |
| CCc1cccc2c3c([nH]c12)C(CC)(CC(=O)O)OC[C@@H]3Cc1ccccc1 (stereo not given in full) | – | 15% | 5.6 | – | – | – |
| CCC1(CC(=O)O)CC[C@H](Cc2ccccc2)c2c1[nH]c1c(C)cccc21 (stereo not given in full) | – | 43% | 6.9 | – | 3.4 mg/kg | – |
| C=CC[C@H]1COC(CC)(CC(=O)O)c2[nH]c3c(CC)cccc3c21 (stereo not given in full) | – | – | 4.5 | 0.3 µM | 6.2 mg/kg | – |
| CCc1cccc2c3c([nH]c12)C(CC)(CC(=O)O)CC[C@H]3Cc1ccccc1 (stereo not given in full) | 15% | 6% | – | – | – | – |
| CCC1(CC(=O)O)OC[C@@H](Cc2ccccc2)c2c1[nH]c1c(C)cccc21 (stereo not given in full) | 11% | 40% | – | – | – | – |
| CCC[C@H]1CCC(CC)(CC(=O)O)c2[nH]c3c(CC)cccc3c21 (stereo not given in full) | 15% | – | – | – | – | – |
| C=CC[C@@H]1COC(CC)(CC(=O)O)c2[nH]c3ccccc3c21 (stereo not given in full) | 25% | 30% | – | > 10 µM | – | – |
| COc1ccc2c(c1)c(CC(=O)O)c(C)n2C(=O)c1ccc(Cl)cc1 [INDOMETHACIN] | – | – | – | 0.011 µM | 1.5 mg/kg | – |
| C=C[C@@H]1CCC(CC)(CC(=O)O)c2[nH]c3c(CC)cccc3c21 (stereo not given in full) | 0% | 62% | – | – | – | – |
| C=CC[C@H]1CC[C@@](CC)(CC(=O)O)c2[nH]c3c(CC)cccc3c21 | 94% | 54% | – | 0.015 µM | – | – |
| C=CC[C@H]1CCC(CC)(CC(=O)O)c2[nH]c3ccccc3c21 (stereo not given in full) | – | – | 5.2 | 0.05 µM | 19.6 mg/kg | – |
| CCc1cccc2c3c([nH]c12)C(CC)(CC(=O)O)OCC3 (stereo not given) [ETODOLAC] | – | – | – | 0.023 µM | – | – |
| C=C[C@H]1CCC(CC)(CC(=O)O)c2[nH]c3c(CC)cccc3c21 (stereo not given in full) | 21% | 30% | – | – | – | – |
| C=CC[C@@H]1CCC(CC)(CC(=O)O)c2[nH]c3c(CC)cccc3c21 (stereo not given in full) | – | 35% | – | – | – | inhibition in vivo at 200 mg/kg (Mus musculus [9]): 23% |
| C=CC[C@H]1CCC(CC)(CC(=O)O)c2[nH]c3c(CC)cccc3c21 (stereo not given in full) | – | 44% | 6.3 | 0.015 µM | 10.6 mg/kg | – |
| CCC1(CC(=O)O)CC[C@@H](Cc2ccccc2)c2c1[nH]c1ccccc21 (stereo not given in full) | 4% | 42% | – | – | – | – |
| C=CC[C@H]1CCC(CC)(CC(=O)O)c2[nH]c3c(C)cccc3c21 (stereo not given in full) | – | – | 5.8 | 0.05 µM | 8.3 mg/kg | – |
